The values below come from ChEMBL document CHEMBL1145092, “Soft antimicrobial agents: synthesis and activity of labile environmentally friendly long chain quaternary ammonium compounds” (J Med Chem, 2003).

In one data set the test system is Escherichia coli. Kind of data set: Minimum concentration required to inhibit Escherichia coli ATCC 25922. The format is functional. The method in brief:
(§1)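 Broth doubling-dilution MIC in Mueller Hinton broth against ATCC quality-control strains, incubated 24 h at 37 °C in ambient air. Poorly water-soluble compounds were dissolved in minimal DMSO. Values are in µg/mL.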

For data set [1], the system named is Staphylococcus aureus. In words: Minimum concentration required to inhibit Staphylococcus aureus ATCC 25923. Type of data set: functional. The method in brief: as §1
The test system of the next data set is Enterococcus faecalis. Kind of data set: Minimum concentration required to inhibit Enterococcus faecalis ATCC 29212. Type of data set: functional. The method in brief: as §1
The next data set concerns Pseudomonas aeruginosa. Kind of data set: Minimum concentration required to inhibit Pseudomonas aeruginosa ATCC 27853. Type of data set: functional. An outline of the steps: as §1
Data set [2] is described as follows: Half life (t1/2) was determined. The format is ADME. An outline of the steps:
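Hydrolytic stability: compound from a 0.1 mg/mL ethanol stock was spiked into 10 mM phosphate buffer, pH 6, and held at 60 °C (±0.2 °C). Periodic HPLC or LC-MS/MS analysis was run, and k_obs came from linear regression of peak integration (n = 3). Selected compounds were also tested in diluted (1:4) agar at 37 °C.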

Data set [3] concerns Staphylococcus aureus. In words: Tested for antibacterial activity against Staphylococcus aureus. The format is functional.

Molecules are shown by their SMILES.

For orientation: MIC means the lowest concentration that inhibits growth of the organism.

As to `CCCCCCCCCCCC(=O)OCC[N+](CCCC)(CCCC)CCCC.CCCCCCCCCCCCCCCC(=O)OCC[N+](CCCC)(CCCC)CCCC.[Br-].[Br-]`, the MIC amounted to 250 µg/mL against Escherichia coli, 4 µg/mL against Staphylococcus aureus [1] and 16 µg/mL against Enterococcus faecalis. In addition, the MLC in the data set on Escherichia coli is 500 µg/mL; in the data set on Staphylococcus aureus [1], 32 µg/mL; in the data set with Enterococcus faecalis it was 16 µg/mL; in the data set with Pseudomonas aeruginosa, over 2000 µg/mL.

For `CCCCCCCCCCCCCCCCOC(=O)C[n+]1ccccc1`, the “Log t1/2” value in data set [2] is on record as -0.9. In addition, the MIC with Escherichia coli was 6400 µg/mL; in the data set on Staphylococcus aureus [1], 12800 µg/mL; against Enterococcus faecalis it was over 12800 µg/mL; against Pseudomonas aeruginosa, 6400 µg/mL. Further, the MLC in the data set with Escherichia coli was 12800 µg/mL; in the data set with Staphylococcus aureus [1], 12800 µg/mL; in the data set on Enterococcus faecalis, over 12800 µg/mL; in the data set on Pseudomonas aeruginosa it was 6400 µg/mL. Further, the “Log 1/MIC” value in the data set on Staphylococcus aureus [3] is listed as -4.1.

For `C[N+](C)(C)CCO` [CHOLINE], the MIC in the data set on Escherichia coli, with Staphylococcus aureus [1], with Enterococcus faecalis and in the data set with Pseudomonas aeruginosa was over 2000 µg/mL throughout. Further, the MLC in the data set with Escherichia coli, with Staphylococcus aureus [1], in the data set on Enterococcus faecalis and with Pseudomonas aeruginosa was over 2000 µg/mL each time.

For `CC[N+](CC)(CC)CCO.[Br-]`, the minimum inhibitory concentration (MIC) against Escherichia coli, with Staphylococcus aureus [1], in the data set on Enterococcus faecalis and with Pseudomonas aeruginosa was over 1000 µg/mL throughout. Further, the MLC in the data set with Escherichia coli, with Staphylococcus aureus [1], with Enterococcus faecalis and with Pseudomonas aeruginosa was over 1000 µg/mL each time.

Regarding `CCCCCCCCCCCCCCCCCCNC(=O)C[n+]1ccccc1`, in data set [2], the “Log t1/2” value turned out to be 0.81. In addition, the MIC was 1000 µg/mL against Escherichia coli, under 0.25 µg/mL against Staphylococcus aureus [1], under 0.25 µg/mL against Enterococcus faecalis and 1000 µg/mL against Pseudomonas aeruginosa. Also, the MLC was over 2000 µg/mL with Escherichia coli, 4 µg/mL in the data set on Staphylococcus aureus [1], 8 µg/mL in the data set with Enterococcus faecalis and over 2000 µg/mL in the data set on Pseudomonas aeruginosa. Further, the “Log 1/MIC” value in the data set on Staphylococcus aureus [3] is reported as 0.6.

For `CCCCCCCCCCCC(=O)OCC[N+](CC)(CC)CC.CCCCCCCCCCCC(=O)OCC[N+](CCCC)(CCCC)CCCC.CCCCCCCCCCCC(=O)OCC[n+]1ccccc1.CCCCCCCCCCCCNC(=O)C[n+]1ccccc1.[Br-].[Br-].[Br-].[Br-]`, the MIC in the data set with Escherichia coli worked out at 125 µg/mL; with Staphylococcus aureus [1] it was 16 µg/mL; against Enterococcus faecalis, 32 µg/mL; against Pseudomonas aeruginosa it was 500 µg/mL. Besides, the MLC in the data set on Escherichia coli came to 250 µg/mL; in the data set with Staphylococcus aureus [1] it was 250 µg/mL; in the data set on Enterococcus faecalis, 32 µg/mL; in the data set on Pseudomonas aeruginosa, 1000 µg/mL.

Take `CCCCCCCCCCCC(=O)OCC[N+](CC)(CC)CC.CCCCCCCCCCCC(=O)OCC[n+]1ccccc1.[Br-].[Br-]`: the MIC against Escherichia coli came to 125 µg/mL; with Staphylococcus aureus [1], 32 µg/mL; in the data set with Enterococcus faecalis, 64 µg/mL; with Pseudomonas aeruginosa it was 1000 µg/mL. The MLC in the data set with Escherichia coli is 250 µg/mL; in the data set with Staphylococcus aureus [1] it was 125 µg/mL; in the data set with Enterococcus faecalis, 64 µg/mL; in the data set with Pseudomonas aeruginosa it was 1000 µg/mL.

With `CCCCCCCCCCCCCCCCOC(=O)CC[n+]1ccccc1`, the MIC is over 1000 µg/mL in the data set with Escherichia coli, 250 µg/mL with Staphylococcus aureus [1], 250 µg/mL with Enterococcus faecalis and over 1000 µg/mL against Pseudomonas aeruginosa. In addition, the MLC is over 1000 µg/mL in the data set with Escherichia coli, 250 µg/mL in the data set on Staphylococcus aureus [1], 500 µg/mL in the data set with Enterococcus faecalis and over 1000 µg/mL with Pseudomonas aeruginosa. Also, the “Log 1/MIC” value in the data set on Staphylococcus aureus [3] was determined as 0.42.

In the case of `O=C(O)CC[n+]1ccccc1`, the MIC against Escherichia coli, against Staphylococcus aureus [1], in the data set with Enterococcus faecalis and against Pseudomonas aeruginosa was over 1000 µg/mL in each case. Further, the MLC in the data set on Escherichia coli, in the data set with Staphylococcus aureus [1], in the data set on Enterococcus faecalis and with Pseudomonas aeruginosa was over 1000 µg/mL in each case.

With `CCCCCCCCCCCCCCCC(=O)OCC[N+](CCCC)(CCCC)CCCC`, the “Log t1/2” value in data set [2] turned out to be 0.12. Further, the minimal inhibitory concentration (MIC) amounted to 125 µg/mL against Escherichia coli, 2 µg/mL in the data set on Staphylococcus aureus [1], 4 µg/mL in the data set with Enterococcus faecalis and 250 µg/mL with Pseudomonas aeruginosa. Further, the MLC with Escherichia coli stood at 250 µg/mL; in the data set with Staphylococcus aureus [1], 2 µg/mL; with Enterococcus faecalis, 8 µg/mL; in the data set with Pseudomonas aeruginosa it was 1000 µg/mL. In addition, in the data set on Staphylococcus aureus [3], the “Log 1/MIC” value is -0.3.

As for `CCCCCCCCCCCC(=O)OCC[N+](CC)(CC)CC.[Br-]`, in data set [2], the “Log t1/2” value is 0.52. The MIC is 16 µg/mL with Escherichia coli, 16 µg/mL against Staphylococcus aureus [1], 32 µg/mL against Enterococcus faecalis and 250 µg/mL in the data set on Pseudomonas aeruginosa. For the same molecule, the MLC is 125 µg/mL with Escherichia coli, 16 µg/mL in the data set with Staphylococcus aureus [1], 32 µg/mL in the data set on Enterococcus faecalis and 250 µg/mL with Pseudomonas aeruginosa. Also, the “Log 1/MIC” value in the data set on Staphylococcus aureus [3] is on record as -1.2.

Turning to `CCOC(=O)C(C)[n+]1ccccc1` (stereo not drawn), the MIC against Escherichia coli, in the data set with Staphylococcus aureus [1], against Enterococcus faecalis and in the data set with Pseudomonas aeruginosa was over 12800 µg/mL throughout. Further, the MLC in the data set with Escherichia coli, with Staphylococcus aureus [1], with Enterococcus faecalis and with Pseudomonas aeruginosa was over 12800 µg/mL throughout.

In the case of `CCOC(=O)C[n+]1ccccc1`, the MIC with Escherichia coli, in the data set with Staphylococcus aureus [1], against Enterococcus faecalis and with Pseudomonas aeruginosa was over 12800 µg/mL each time. Also, the MLC in the data set with Escherichia coli, in the data set with Staphylococcus aureus [1], with Enterococcus faecalis and with Pseudomonas aeruginosa was over 12800 µg/mL each time.

Take `CCCCCCCCCCCC(=O)OCC[N+](CC)(CC)CC.CCCCCCCCCCCCCCCC(=O)OCC[N+](CC)(CC)CC.[Br-].[Br-]`: the MIC is 500 µg/mL against Escherichia coli, 8 µg/mL against Staphylococcus aureus [1], 32 µg/mL with Enterococcus faecalis and over 2000 µg/mL with Pseudomonas aeruginosa. In addition, the MLC in the data set on Escherichia coli is 500 µg/mL; with Staphylococcus aureus [1] it was 16 µg/mL; in the data set with Enterococcus faecalis, 125 µg/mL; in the data set with Pseudomonas aeruginosa it was over 2000 µg/mL.

As for `CCCCCCCCCCCCCCCC(=O)OCCC[n+]1ccccc1`, the “Log t1/2” value in data set [2] is given as 2.36. The MIC was 250 µg/mL against Escherichia coli, under 0.25 µg/mL in the data set with Staphylococcus aureus [1], 1 µg/mL in the data set on Enterococcus faecalis and 500 µg/mL in the data set on Pseudomonas aeruginosa. The MLC was 250 µg/mL in the data set on Escherichia coli, 1 µg/mL in the data set with Staphylococcus aureus [1], 4 µg/mL in the data set with Enterococcus faecalis and 500 µg/mL with Pseudomonas aeruginosa. In addition, the “Log 1/MIC” value with Staphylococcus aureus [3] was found to be 0.6.

With `CCCCCCCC(=O)OCC[n+]1ccccc1.[Br-]`, the “Log t1/2” value in data set [2] stood at 0.62. The minimal inhibitory concentration (MIC) was 1000 µg/mL against Escherichia coli, 500 µg/mL with Staphylococcus aureus [1], over 2000 µg/mL against Enterococcus faecalis and over 2000 µg/mL in the data set with Pseudomonas aeruginosa. Also, the MLC with Escherichia coli was 1000 µg/mL; in the data set on Staphylococcus aureus [1] it was 500 µg/mL; in the data set with Enterococcus faecalis, over 2000 µg/mL; in the data set on Pseudomonas aeruginosa, over 2000 µg/mL. Moreover, the “Log 1/MIC” value with Staphylococcus aureus [3] is recorded as -2.69.

In the case of `O=C(O)C[n+]1ccccc1`, the MIC came out at 12800 µg/mL against Escherichia coli, 6400 µg/mL in the data set on Staphylococcus aureus [1], 12800 µg/mL against Enterococcus faecalis and 12800 µg/mL in the data set on Pseudomonas aeruginosa. Moreover, the MLC with Escherichia coli, in the data set on Staphylococcus aureus [1], in the data set on Enterococcus faecalis and in the data set on Pseudomonas aeruginosa was 12800 µg/mL in each case.

Consider `CCCCCCCCCCCC(=O)OCC[N+](C)(C)C`, for which the MIC was found to be 64 µg/mL in the data set with Escherichia coli, 16 µg/mL in the data set with Staphylococcus aureus [1], 16 µg/mL in the data set on Enterococcus faecalis and 250 µg/mL against Pseudomonas aeruginosa. The MLC in the data set with Escherichia coli stood at 64 µg/mL; in the data set with Staphylococcus aureus [1], 16 µg/mL; in the data set on Enterococcus faecalis it was 64 µg/mL; with Pseudomonas aeruginosa it was 250 µg/mL.

For the molecule `CC(=O)OC[n+]1ccccc1.[Cl-]`, the minimal inhibitory concentration (MIC) came to 3200 µg/mL in the data set on Escherichia coli, 3200 µg/mL against Staphylococcus aureus [1], 320 µg/mL in the data set with Enterococcus faecalis and 3200 µg/mL against Pseudomonas aeruginosa. Also, the MLC in the data set with Escherichia coli, with Staphylococcus aureus [1], in the data set on Enterococcus faecalis and with Pseudomonas aeruginosa was 3200 µg/mL each time.

For the molecule `OCCC[n+]1ccccc1`, the MIC in the data set on Escherichia coli, against Staphylococcus aureus [1], in the data set with Enterococcus faecalis and with Pseudomonas aeruginosa was over 2000 µg/mL each time. The MLC in the data set with Escherichia coli, in the data set with Staphylococcus aureus [1], in the data set on Enterococcus faecalis and in the data set on Pseudomonas aeruginosa was over 2000 µg/mL in each case.

Regarding `CCCCCCCCCCCCCCCCCCNC(=O)C[n+]1ccccc1.CCCCCCCCCCCCNC(=O)C[n+]1ccccc1.[Cl-].[Cl-]`, the minimal inhibitory concentration (MIC) with Escherichia coli turned out to be 125 µg/mL; against Staphylococcus aureus [1], 8 µg/mL; against Enterococcus faecalis it was 8 µg/mL; against Pseudomonas aeruginosa, 500 µg/mL. Moreover, the MLC in the data set on Escherichia coli is 125 µg/mL; in the data set on Staphylococcus aureus [1], 32 µg/mL; in the data set with Enterococcus faecalis, 16 µg/mL; in the data set on Pseudomonas aeruginosa, 500 µg/mL.

Turning to `CCCCCCCCCCCC(=O)OCC[n+]1ccccc1.CCCCCCCCCCCCCCCC(=O)OCC[n+]1ccccc1.CCCCCCCCCCCCCCCCCC(=O)OCC[n+]1ccccc1.[Br-].[Br-].[Br-]`, the MIC was 125 µg/mL with Escherichia coli, 8 µg/mL in the data set with Staphylococcus aureus [1], 32 µg/mL against Enterococcus faecalis and over 2000 µg/mL with Pseudomonas aeruginosa. Also, the MLC in the data set on Escherichia coli was 250 µg/mL; with Staphylococcus aureus [1], 16 µg/mL; with Enterococcus faecalis it was 32 µg/mL; in the data set on Pseudomonas aeruginosa it was over 2000 µg/mL.
